For assay [1], the target named is T1, human TLR8 (Homo sapiens, UniProt Q9NR97).
T1 sequence (Q9NR97 27-1041): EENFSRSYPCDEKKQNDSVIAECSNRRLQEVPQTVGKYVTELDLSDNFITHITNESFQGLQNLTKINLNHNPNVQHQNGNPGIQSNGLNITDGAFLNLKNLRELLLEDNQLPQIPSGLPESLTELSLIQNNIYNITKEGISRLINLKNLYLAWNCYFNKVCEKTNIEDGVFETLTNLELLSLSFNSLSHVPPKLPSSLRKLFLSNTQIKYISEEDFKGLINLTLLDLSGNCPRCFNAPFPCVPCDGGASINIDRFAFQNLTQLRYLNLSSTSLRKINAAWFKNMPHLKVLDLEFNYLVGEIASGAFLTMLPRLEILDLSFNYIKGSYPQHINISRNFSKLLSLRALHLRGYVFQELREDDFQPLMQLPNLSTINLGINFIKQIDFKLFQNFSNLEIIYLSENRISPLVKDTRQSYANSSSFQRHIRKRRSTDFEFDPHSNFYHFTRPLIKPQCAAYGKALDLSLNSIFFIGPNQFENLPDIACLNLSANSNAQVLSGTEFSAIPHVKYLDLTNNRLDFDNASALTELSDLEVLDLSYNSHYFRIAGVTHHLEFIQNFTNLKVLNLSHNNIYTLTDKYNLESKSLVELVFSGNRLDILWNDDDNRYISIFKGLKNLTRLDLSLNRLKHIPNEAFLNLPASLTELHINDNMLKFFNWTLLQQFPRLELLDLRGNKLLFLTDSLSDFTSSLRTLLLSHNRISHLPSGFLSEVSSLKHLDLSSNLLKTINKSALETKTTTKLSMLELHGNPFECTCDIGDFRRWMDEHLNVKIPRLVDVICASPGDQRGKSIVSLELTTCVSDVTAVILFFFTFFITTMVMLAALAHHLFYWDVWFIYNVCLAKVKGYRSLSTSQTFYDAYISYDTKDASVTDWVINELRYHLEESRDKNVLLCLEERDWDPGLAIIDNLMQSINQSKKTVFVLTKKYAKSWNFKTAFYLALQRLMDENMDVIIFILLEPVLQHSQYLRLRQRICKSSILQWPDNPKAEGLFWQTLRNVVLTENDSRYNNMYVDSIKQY
Particulars: earlier observation; cited from earlier work.

The test system of assay [2] is human peripheral blood mononuclear cells (hPBMCs). Put plainly: IFN-α induction in human PBMCs. Type of assay: cell-based. Particulars: 12 h stimulation, graded concentrations. In short, it runs like this: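 Fresh PBMCs were isolated on Ficoll–Hypaque gradients from venous blood of consenting donors and plated at 10^5 cells/well. They were stimulated for 12 h with graded concentrations of test compound. Supernatants were collected by centrifugation and assayed in triplicate with high-sensitivity multisubtype IFN-α ELISA.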

The target of another assay is T2, human TLR7 (Homo sapiens, UniProt Q9NYK1).
T2 sequence (Q9NYK1 27-1049): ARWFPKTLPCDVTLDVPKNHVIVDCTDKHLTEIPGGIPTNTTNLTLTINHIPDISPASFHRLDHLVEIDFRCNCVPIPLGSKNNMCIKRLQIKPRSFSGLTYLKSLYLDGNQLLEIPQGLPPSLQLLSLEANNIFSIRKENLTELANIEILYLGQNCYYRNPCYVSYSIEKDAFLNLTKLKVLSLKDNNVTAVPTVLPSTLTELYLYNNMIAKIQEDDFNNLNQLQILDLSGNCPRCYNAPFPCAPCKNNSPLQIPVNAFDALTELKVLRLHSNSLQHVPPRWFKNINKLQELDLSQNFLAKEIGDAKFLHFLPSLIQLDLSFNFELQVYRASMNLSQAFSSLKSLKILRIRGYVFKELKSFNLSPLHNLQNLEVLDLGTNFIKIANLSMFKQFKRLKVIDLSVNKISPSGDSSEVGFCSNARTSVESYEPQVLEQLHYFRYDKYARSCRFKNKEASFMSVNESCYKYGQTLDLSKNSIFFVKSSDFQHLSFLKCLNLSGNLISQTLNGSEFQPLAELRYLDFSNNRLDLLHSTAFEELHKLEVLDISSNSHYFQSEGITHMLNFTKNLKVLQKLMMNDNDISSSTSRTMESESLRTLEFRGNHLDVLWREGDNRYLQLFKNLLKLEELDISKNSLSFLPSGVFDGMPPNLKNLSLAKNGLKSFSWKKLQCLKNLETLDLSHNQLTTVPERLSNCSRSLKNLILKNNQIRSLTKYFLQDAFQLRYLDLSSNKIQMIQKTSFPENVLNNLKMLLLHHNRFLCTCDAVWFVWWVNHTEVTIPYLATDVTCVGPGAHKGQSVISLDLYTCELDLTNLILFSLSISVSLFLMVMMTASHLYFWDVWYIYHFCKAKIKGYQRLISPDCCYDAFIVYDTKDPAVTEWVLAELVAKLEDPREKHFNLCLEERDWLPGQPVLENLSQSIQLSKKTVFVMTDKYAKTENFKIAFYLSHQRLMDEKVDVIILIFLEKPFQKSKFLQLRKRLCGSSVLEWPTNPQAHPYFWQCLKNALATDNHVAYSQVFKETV
Put plainly: Human TLR7 reporter gene assay. The conditions noted are these: for TLR7-agonistic activity (in words): TLR7 reporter gene assay. Type of assay: cell-based. Background: Reporter assays use an easily measured gene product as a stand-in for the process of interest.

For assay [3], the target named is T1, human TLR8. Put plainly: Human TLR8 reporter gene assay. Type of assay: cell-based. Particulars: for TLR8-agonistic activity (in words): TLR8 reporter gene assay; for TLR7/TLR8 selectivity (in words): TLR7 and TLR8 reporter gene assays. Summed up:
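HEK-Blue cells carrying human TLR8, with secreted alkaline phosphatase under NF-κB/AP-1 promoter control, seeded at ~10^5 cells/mL and grown to confluency. Stimulated with graded concentrations of test compound. Supernatant sAP, proportional to NF-κB induction, read spectrophotometrically at 620 nm using an alkaline phosphatase-specific chromogen in the detection medium.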

Assay [4] has as its system human lymphocytic subsets in whole blood. Put plainly: CD69 up-regulation in lymphocytic subsets, ex vivo whole human blood. Type of assay: cell-based. The conditions noted are these: 16.5 h.

We go through 16 compounds from PMC4191598 (Journal of Medicinal Chemistry, 2014).

In general, EC50 refers to the concentration giving half of the maximal effect.

Regarding `CCCCc1cc2c(o1)c(N)nc1ccccc12` [Compound 5, 2-butylfuro[2,3-c]quinolin-4-amine], on human TLR8 [1], the “TLR8 agonism (in words)” value is “prominent and selective TLR8 agonism”.

On to `CCCCc1nc2c(N)nc3ccccc3c2o1` [Compound 9, 2-Butyloxazolo[4,5-c]quinolin-4-amine], for which, in assay [2], the IFN-α induction entry is “showed IFN-α inducing ability”. `CCCNc1nc2c(N)nc3ccccc3c2s1` [Compound 11, N^2-Propylthiazolo[4,5-c]quinoline-2,4-diamine]: the IFN-α induction result in assay [2] was “showed IFN-α inducing ability”. This compound displayed an EC50 on human TLR7 of 730 nM.

As for `CCCNc1nc2c(N)nc3ccccc3c2o1` [Compound 13, N^2-Propyloxazolo[4,5-c]quinoline-2,4-diamine], the “TLR8-agonistic activity (in words)” value on human TLR8 [3] is “entirely devoid of any detectable TLR7- or TLR8-agonistic activity”. Moreover, the “TLR7-agonistic activity (in words)” value at human TLR7 is listed as “entirely devoid of any detectable TLR7- or TLR8-agonistic activity”. For `CCC(=O)Nc1nc2c(N)nc3ccccc3c2s1` [Compound 16, N-(4-Aminothiazolo[4,5-c]quinolin-2-yl)propionamide], the “TLR8-agonistic activity (in words)” value at human TLR8 [3] is “inactive”. For the same compound, the “TLR7-agonistic activity (in words)” value on human TLR7 is “inactive”.

`Nc1nc2c(N)nc3ccccc3c2s1` [Compound 17, thiazolo[4,5-c]quinoline-2,4-diamine]: the “TLR8-agonistic activity (in words)” value on human TLR8 [3] was “inactive”. Moreover, the “TLR7-agonistic activity (in words)” value at human TLR7 was “inactive”. As to `CCCCc1nc2c(s1)c(N)nc1ccccc12` [Compound 22a, 2-Butylthiazolo[5,4-c]quinolin-4-amine], the “TLR8-agonistic activity (in words)” value on human TLR8 [3] is “completely inactive”. In addition, the “TLR7-agonistic activity (in words)” value at human TLR7 was “completely inactive”. As for `CCCCc1nc2c(o1)c(N)nc1ccccc12` [Compound 22b, 2-Butyloxazolo[5,4-c]quinolin-4-amine], on human TLR8 [3], the “TLR8-agonistic activity (in words)” value is given as “negligibly low TLR8-agonistic activity”. Regarding `CCCCC1CN2C(N)=Nc3ccccc3C2=N1` (stereo not drawn) [Compound 27, 2-Butyl-2,3-dihydroimidazo[1,2-c]quinazolin-5-amine], on human TLR8 [3], the “TLR8-agonistic activity (in words)” value is “entirely inactive”. Moreover, the “TLR7-agonistic activity (in words)” value on human TLR7 is “entirely inactive”. Regarding `CCCCc1cn2c(N)nc3ccccc3c2n1` [Compound 29, 2-Butylimidazo[1,2-c]quinazolin-5-amine], the “TLR8-agonistic activity (in words)” value on human TLR8 [3] is “entirely inactive”. Moreover, the “TLR7-agonistic activity (in words)” value on human TLR7 was “entirely inactive”. Regarding `CCCCc1nc2c3ccccc3nc(N)n2n1` [Compound 33, 2-Butyl[1,2,4]triazolo[1,5-c]quinazolin-5-amine], the “TLR8-agonistic activity (in words)” value at human TLR8 [3] is “inactive”. Moreover, the “TLR7-agonistic activity (in words)” value at human TLR7 is “inactive”.

As for `CCCCC1CN2C(=N1)C(N)=Nc1ccccc12` (stereo not drawn) [Compound 37, 2-Butyl-1,2-dihydroimidazo[1,2-a]quinoxalin-4-amine], the “TLR7/TLR8 selectivity (in words)” value at human TLR8 [3] was “selective TLR8 agonists”.

Turning to `CCCCc1cn2c(n1)c(N)nc1ccccc12` [Compound 39, 2-Butylimidazo[1,2-a]quinoxalin-4-amine], the “TLR7/TLR8 selectivity (in words)” value on human TLR8 [3] is given as “selective TLR8 agonists”. Turning to `CCCCc1nc2c(N)nc3ccccc3n2n1` [Compound 46, 2-Butyl[1,2,4]triazolo[1,5-a]quinoxalin-4-amine], on human TLR8 [3], the “TLR8-agonistic activity (in words)” value is “complete loss of activity”. Moreover, the “TLR7-agonistic activity (in words)” value at human TLR7 was “complete loss of activity”. Turning to `CCCCc1nnc2c(N)nc3ccccc3n12` [Compound 49, 1-Butyl[1,2,4]triazolo[4,3-a]quinoxalin-4-amine], the “TLR8-agonistic activity (in words)” value at human TLR8 [3] is given as “complete loss of activity”. In addition, the “TLR7-agonistic activity (in words)” value on human TLR7 is listed as “complete loss of activity”. Take `CCCCn1cc2c(n1)c(N)nc1ccccc12` [Compound 53, 2-Butyl-2H-pyrazolo[3,4-c]quinolin-4-amine]: the IFN-α induction entry in assay [2] is reported as “showed IFN-α inducing ability”. Moreover, the “CD69 expression in cytokine-induced killer-, natural killer-, T- and B-lymphocytic subsets” value in assay [4] was “dramatically enhanced expression”.
